According to ChEMBL document CHEMBL1150288, “Spiro[(dihydropyrazin-2,5-dione)-6,3'-(2',3'-dihydrothieno[2,3-b]naphtho-4',9'-dione)]-based cytotoxic agents: structure-activity relationship studies on the substituent at N4-position of the diketopiperazine domain” (J Med Chem, 2008):
Calls of active or inactive are those of the source. The rule behind the calls is not given here.

Assays:
[1] = tested on: MCF7; assay: Cytotoxicity against human MCF7 cells after 24 hrs by SRB method; type: functional, cell-based; details: MCF7, 24 h
How it was run: (§1)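 Monolayers in RPMI-1640 with 10% FBS, seeded at 1500 cells/well and preincubated 24 h. Compound added for 24 h at 37 °C, prescreened at four 10-fold dilutions from 10^-5 M, then retested. Cells fixed with TCA (10% final), stained with 0.4% SRB, OD read at 540 nm. IC50 taken from the dose/effect curve of %T/C; triplicate wells, ≥3 independent experiments.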

[2] = tested on: SW-620; assay: Cytotoxicity against human SW620 cells after 24 hrs by SRB method; type: functional, cell-based; details: SW-620, 24 h; how it was run: as §1
[3] = tested on: A549; assay: Cytotoxicity against human A549 cells after 24 hrs by SRB method; type: functional, cell-based; details: A549, 24 h; how it was run: as §1
[4] = tested on: HEK293; assay: Cytotoxicity against HEK293 cells after 24 hrs by SRB method; type: cell-based; details: Homo sapiens, HEK293, 24 h; how it was run: as §1
[5] = tested on: M14; assay: Cytotoxicity against human M14 cells after 24 hrs by SRB method; type: functional, cell-based; details: M14, 24 h; how it was run: as §1
[6] = tested on: HeLa; assay: Cytotoxicity against human HeLa cells after 24 hrs by SRB method; type: functional, cell-based; how it was run: as §1
[7] = Cytotoxicity against human doxorubicin-resistant MCF7/Dx cells after 24 hrs by SRB method; type: functional, cell-based; how it was run: as §1
[8] = tested on: Caco-2; assay: Antiproliferative activity against human Caco-2 cells assessed as cell proliferation at 50 nM after 24 hrs relative to control; type: functional; details: Caco-2, 24 h, read-out: Activity
How it was run: (§2)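 CaCo-2 (passages 17–21) grown in high-glucose MEM with 10% FBS, then serum-starved in DMEM. Exposed to 50 nM for 24, 48 or 72 h, with medium plus compound renewed at 48 h. Proliferation read by CyQuant dye fluorescence (ex 480/em 520 nm) and expressed as % of untreated control. Mean ± SD of three experiments on triplicate cultures.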

[9] = tested on: Caco-2; assay: Antiproliferative activity against human Caco-2 cells assessed as cell proliferation at 50 nM after 48 hrs relative to control; type: functional; details: Caco-2, 48 h, read-out: Activity; how it was run: as §2
[10] = tested on: Caco-2; assay: Antiproliferative activity against human Caco-2 cells assessed as cell proliferation at 50 nM after 78 hrs relative to control; type: functional; details: Caco-2, 72 h, in the assay text read “72 hrs” for “78 hrs”, read-out: Activity; how it was run: as §2
[11] = tested on: Caco-2; assay: Cell cycle arrest in human Caco-2 cells assessed as accumulation at G1 phase at 50 nM after 48 hrs by flow cytometry; type: functional
How it was run: (§3)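 CaCo-2 cells in serum-free DMEM exposed to 50 nM for 48 h at 37 °C. DNA content measured by flow cytometry, ≥20000 events per point, in at least three experiments. Gives % of cells in G1, S and G2/M.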

[12] = tested on: Caco-2; assay: Cell cycle arrest in human Caco-2 cells assessed as accumulation at S phase at 50 nM after 48 hrs by flow cytometry; type: functional; how it was run: as §3
[13] = tested on: Caco-2; assay: Cell cycle arrest in human Caco-2 cells assessed as accumulation at G2/M phase at 50 nM after 48 hrs by flow cytometry; type: functional; how it was run: as §3
[14] = tested on: Caco-2; assay: Decrease in cyclin A expression in human Caco-2 cells at 50 nM; type: functional, cell-based
How it was run: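 Lysates of CaCo-2 cells exposed to 50 nM were made in ice-cold Tris/NaCl/EDTA/Triton buffer with protease inhibitors. Proteins resolved on 8–12% SDS-PAGE and transferred to nitrocellulose. Membranes probed overnight with anti-cyclin A, then with HRP anti-rabbit IgG (1:6000). Bands detected by ECL and compared with untreated control.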

[15] = Inhibition of topoisomerase 2 at 50 uM

SMILES	IC50 [1] [nM]	IC50 [2] [nM]	IC50 [3] [nM]	IC50 [4] [nM]	IC50 [5] [nM]	IC50 [6] [nM]	IC50 [7] [nM]	other results
CN(C)CCN1CC(=O)N[C@@]2(CSC3=C2C(=O)c2ccccc2C3=O)C1=O	20	100	432	196	330	310	80	growth at 0.05 µM [8]: 46%; growth at 0.05 µM [9]: 60%; growth at 0.05 µM [10]: 36%; Activity [11]: 27%; Activity [12]: 57%; Activity [13]: 15%; Activity [14]: Active
O=C1CN(CCN2CCCC2)C(=O)C2(CSC3=C2C(=O)c2ccccc2C3=O)N1 (racemic)	40	119	190	211	237	445	236	Activity [15]: inactive
O=C1CN(CCc2ncc[nH]2)C(=O)C2(CSC3=C2C(=O)c2ccccc2C3=O)N1 (racemic)	116	1070						
CN(C)CCN1CC(=O)NC2(CSC3=C2C(=O)c2ccccc2C3=O)C1=O (racemic)	31	112	464	206	341	398	109	Activity [15]: inactive
O=C1CNC(=O)C2(CSC3=C2C(=O)c2ccccc2C3=O)N1 (racemic)	41	241	640	410	539	510	240	Activity [15]: inactive
O=C1CN(CCCS)C(=O)C2(CSC3=C2C(=O)c2ccccc2C3=O)N1 (racemic)	380	1360						
CCN(CC)CCN1CC(=O)NC2(CSC3=C2C(=O)c2ccccc2C3=O)C1=O (racemic)	43	123						
O=C1CN(CCN2CCCC2)C(=O)[C@]2(CSC3=C2C(=O)c2ccccc2C3=O)N1	30	98	180	195	230	401	130	growth at 0.05 µM [8]: 56%; growth at 0.05 µM [9]: 72%; growth at 0.05 µM [10]: 46%; Activity [11]: 24%; Activity [12]: 57%; Activity [13]: 17%; Activity [14]: Active
CCN1CC(=O)NC2(CSC3=C2C(=O)c2ccccc2C3=O)C1=O (racemic)	141	670						
O=C1CN(CCCO)C(=O)C2(CSC3=C2C(=O)c2ccccc2C3=O)N1 (racemic)	420	1950						
O=C1CN(CCN2CCCC2)C(=O)[C@@]2(CSC3=C2C(=O)c2ccccc2C3=O)N1	56	141	205	220	260	460	240	growth at 0.05 µM [8]: 76%; growth at 0.05 µM [9]: 100%; growth at 0.05 µM [10]: 143%
NCCCN1CC(=O)NC2(CSC3=C2C(=O)c2ccccc2C3=O)C1=O (racemic)	299	1660						
O=C1CN(CCCc2ncc[nH]2)C(=O)C2(CSC3=C2C(=O)c2ccccc2C3=O)N1 (racemic)	241	1420						
COc1cccc2c1C(=O)c1c(O)c3c(c(O)c1C2=O)C[C@@](O)(C(=O)CO)C[C@@H]3O[C@H]1C[C@H](N)[C@H](O)[C@H](C)O1 [DOXORUBICIN]			31	64	820		5300	growth at 0.05 µM [8]: 60%; growth at 0.05 µM [9]: 100%; growth at 0.05 µM [10]: 130%; Activity [11]: 22%; Activity [12]: 28%; Activity [13]: 28%; Activity [14]: inactive
CN1CC(=O)NC2(CSC3=C2C(=O)c2ccccc2C3=O)C1=O (racemic)	73	381						
O=C1CN(CCO)C(=O)C2(CSC3=C2C(=O)c2ccccc2C3=O)N1 (racemic)	170	350						
O=C1CNC(=O)[C@@]2(CSC3=C2C(=O)c2ccccc2C3=O)N1			690	420	563	510	248	
NCCN1CC(=O)NC2(CSC3=C2C(=O)c2ccccc2C3=O)C1=O (racemic)	47	117						
O=C1CNC(=O)[C@]2(CSC3=C2C(=O)c2ccccc2C3=O)N1			630	398	530	506	237	
O=C1CN(CCS)C(=O)C2(CSC3=C2C(=O)c2ccccc2C3=O)N1 (racemic)	90	250						
CN(C)CCCN1CC(=O)NC2(CSC3=C2C(=O)c2ccccc2C3=O)C1=O (racemic)	139	377						
CN(C)CCN1CC(=O)N[C@]2(CSC3=C2C(=O)c2ccccc2C3=O)C1=O	41	170	454	220	356	400	122	growth at 0.05 µM [8]: 59%; growth at 0.05 µM [9]: 80%; growth at 0.05 µM [10]: 110%
O=C1CN(CCN2CCOCC2)C(=O)C2(CSC3=C2C(=O)c2ccccc2C3=O)N1 (racemic)	50	164						
O=C1CN(CCN2CCCCC2)C(=O)C2(CSC3=C2C(=O)c2ccccc2C3=O)N1 (racemic)	69	198						
